Data: ChEMBL document CHEMBL1142420, “Synthesis and DNA-cleaving activity of lactenediynes conjugated with DNA-complexing moieties” (2008)

Legend:
OVCAR-3 = experiment: Cytotoxicity against human OVCAR-3 cells after 48 hrs by SRB assay; format: functional; settings: OVCAR-3, 48 h
Method in brief: (§1)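 Run at NCI: cell lines exposed 48 h to a range of concentrations, with untreated controls under identical conditions. Growth measured by sulforhodamine B staining with colorimetric read-out. Percent growth computed from test, time-zero and control absorbances. GI50, TGI and LC50 read from PG versus log10 molar concentration as the concentrations giving PG = 50, 0 and -50.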

SW-620 = experiment: Cytotoxicity against human SW620 cells after 48 hrs by SRB assay; format: functional; settings: SW-620, 48 h; method in brief: as §1
SK-OV-3 = experiment: Cytotoxicity against human SKOV3 cells after 48 hrs by SRB assay; format: functional; settings: SK-OV-3, 48 h; method in brief: as §1
HT-29 = experiment: Cytotoxicity against human HT29 cells after 48 hrs by SRB assay; format: functional; settings: HT-29, 48 h; method in brief: as §1
786-0 = experiment: Cytotoxicity against human 786-0 cells after 48 hrs by SRB assay; format: functional; settings: 786-0, 48 h; method in brief: as §1
OVCAR-8 = experiment: Cytotoxicity against human OVCAR8 cells after 48 hrs by SRB assay; format: functional; settings: OVCAR-8, 48 h; method in brief: as §1
Escherichia coli = experiment: Induction of plasmid pBR322 DNA cleavage assessed as concentration required to cleave 50% of DNA after 24 hrs by gel electrophoresis
Method in brief: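 Supercoiled pBR322 (90% form I) diluted to 50 µg/mL (75 µM/bp) in pH 7.5 Tris 40 mM/EDTA 4 mM. Incubated 24 h at 37 °C, then run on agarose gel with ethidium bromide and viewed at 302 nm. Form I versus II+III quantified by densitometry after subtracting form II present in the control.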

NCI-H23 = experiment: Cytotoxicity against human NCI-H23 cells after 48 hrs by SRB assay; format: functional; settings: NCI-H23, 48 h, read-out: Log LC50 (the source's name) (converted)
Method in brief: (§2)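 Run at NCI: cells exposed 48 h to a range of concentrations, with untreated controls under identical conditions. Growth measured by sulforhodamine B staining with colorimetric read-out. Percent growth (PG) calculated from absorbance at 48 h with drug, at time zero, and at 48 h without drug. Log molar concentration plotted against PG; GI50 at PG = 50, TGI at PG = 0, LC50 at PG = −50.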

MCF7 = experiment: Cytotoxicity against human MCF7 cells after 48 hrs by SRB assay; format: functional; settings: MCF7, 48 h; method in brief: as §1
MOLT-4 = experiment: Cytotoxicity against human MOLT4 cells after 48 hrs by SRB assay; format: functional; settings: MOLT-4, 48 h; method in brief: as §1
NCI-H322M = experiment: Cytotoxicity against human NCI-H322M cells after 48 hrs by SRB assay; format: functional; method in brief: as §1
SK-MEL-28 = experiment: Cytotoxicity against human SK-MEL-28 cells after 48 hrs by SRB assay; format: functional; settings: SK-MEL-28, 48 h; method in brief: as §1
HCC 2998 = experiment: Cytotoxicity against human HCC2998 cells after 48 hrs by SRB assay; format: functional; settings: HCC 2998, 48 h; method in brief: as §1
SNB-19 = experiment: Cytotoxicity against human SNB19 cells after 48 hrs by SRB assay; format: functional; settings: SNB-19, 48 h; method in brief: as §2
MDA-MB-435 = experiment: Cytotoxicity against human MDA-MB-435 cells after 48 hrs by SRB assay; format: functional; settings: MDA-MB-435, 48 h; method in brief: as §1
NCI-H226 = experiment: Cytotoxicity against human NCI-H226 cells after 48 hrs by SRB assay; format: functional; settings: NCI-H226, 48 h; method in brief: as §1
IGROV-1 = experiment: Cytotoxicity against human IGROV1 cells after 48 hrs by SRB assay; format: functional; settings: IGROV-1, 48 h; method in brief: as §1
MDA-MB-231 = experiment: Cytotoxicity against human MDA-MB-231 cells after 48 hrs by SRB assay; format: functional; settings: MDA-MB-231, 48 h; method in brief: as §1
EKVX = experiment: Cytotoxicity against human EKVX cells after 48 hrs by SRB assay; format: functional; method in brief: as §1
UACC-62 = experiment: Cytotoxicity against human UACC62 cells after 48 hrs by SRB assay; format: functional; settings: UACC-62, 48 h; method in brief: as §1
UACC-257 = experiment: Cytotoxicity against human UACC257 cells after 48 hrs by SRB assay; format: functional; settings: UACC-257, 48 h; method in brief: as §1
MDA-N = experiment: Cytotoxicity against human MDA-N cells after 48 hrs by SRB assay; format: functional; method in brief: as §1
ACHN = experiment: Cytotoxicity against human ACHN cells after 48 hrs by SRB assay; format: functional; method in brief: as §1
NCI-H460 = experiment: Cytotoxicity against human NCI-H460 cells after 48 hrs by SRB assay; format: functional; settings: NCI-H460, 48 h; method in brief: as §1
SF-295 = experiment: Cytotoxicity against human SF295 cells after 48 hrs by SRB assay; format: functional; settings: SF-295, 48 h; method in brief: as §1
HCT-15 = experiment: Cytotoxicity against human HCT15 cells after 48 hrs by SRB assay; format: functional; settings: HCT-15, 48 h; method in brief: as §1
M14 = experiment: Cytotoxicity against human M14 cells after 48 hrs by SRB assay; format: functional; settings: M14, 48 h; method in brief: as §1
[1] = Cytotoxicity against human HS 578T cells after 48 hrs by SRB assay; format: functional; method in brief: as §1
U-251 = experiment: Cytotoxicity against human U251 cells after 48 hrs by SRB assay; format: functional; settings: U-251, 48 h; method in brief: as §1
[2] = read-out: Log LC50 (the source's name) (converted)

SMILES: CC(=O)O[C@@H]1C#C/C=C\C#CC[C@H]2C(=O)N(C(=O)OC(C)(C)C)[C@H]12
- GI50 (OVCAR-3): 61.7 µM
- CC50 (OVCAR-3; [2]): > 100 µM
- TGI (OVCAR-3; read-out: Log TGI (converted)): > 100 µM
- GI50 (SW-620): 13.5 µM
- CC50 (SW-620; [2]): > 100 µM
- TGI (SW-620; read-out: Log TGI (converted)): > 100 µM
- GI50 (SK-OV-3): 87.1 µM
- CC50 (SK-OV-3; [2]): > 100 µM
- TGI (SK-OV-3; read-out: Log TGI (converted)): > 100 µM
- GI50 (HT-29): > 100 µM
- CC50 (HT-29; [2]): > 100 µM
- TGI (HT-29; read-out: Log TGI (converted)): > 100 µM
- GI50 (786-0): 11.5 µM
- CC50 (786-0; [2]): > 100 µM
- TGI (786-0; read-out: Log TGI (converted)): 69.2 µM
- GI50 (OVCAR-8): 14.5 µM
- CC50 (OVCAR-8; [2]): > 100 µM
- TGI (OVCAR-8; read-out: Log TGI (converted)): 89.1 µM
- CS50 (Escherichia coli): 40 µM
- CC50 (NCI-H23): > 100 µM
- GI50 (MCF7): 1.1 µM
- CC50 (MCF7; [2]): > 100 µM
- TGI (MCF7; read-out: Log TGI (converted)): > 100 µM
- GI50 (MOLT-4): 0.407 µM
- CC50 (MOLT-4; [2]): > 100 µM
- TGI (MOLT-4; read-out: Log TGI (converted)): > 100 µM
- GI50 (NCI-H322M): > 100 µM
- CC50 (NCI-H322M; [2]): > 100 µM
- TGI (NCI-H322M; read-out: Log TGI (converted)): > 100 µM
- GI50 (SK-MEL-28): 87.1 µM
- CC50 (SK-MEL-28; [2]): > 100 µM
- TGI (SK-MEL-28; read-out: Log TGI (converted)): > 100 µM
- GI50 (HCC 2998): 34.7 µM
- CC50 (HCC 2998; [2]): > 100 µM
- TGI (HCC 2998; read-out: Log TGI (converted)): > 100 µM
- CC50 (SNB-19; [2]): > 100 µM
- TGI (SNB-19; read-out: Log TGI (converted)): > 100 µM
- GI50 (MDA-MB-435): > 100 µM
- CC50 (MDA-MB-435; [2]): > 100 µM
- TGI (MDA-MB-435; read-out: Log TGI (converted)): > 100 µM
- GI50 (NCI-H226): 39.8 µM
- GI50 (IGROV-1): 19.5 µM
- CC50 (IGROV-1; [2]): > 100 µM
- TGI (IGROV-1; read-out: Log TGI (converted)): > 100 µM
- GI50 (MDA-MB-231): > 100 µM
- CC50 (MDA-MB-231; [2]): > 100 µM
- TGI (MDA-MB-231; read-out: Log TGI (converted)): > 100 µM
- GI50 (EKVX): > 100 µM
- CC50 (EKVX; [2]): > 100 µM
- TGI (EKVX; read-out: Log TGI (converted)): > 100 µM
- GI50 (UACC-62): 21.4 µM
- CC50 (UACC-62; [2]): > 100 µM
- TGI (UACC-62; read-out: Log TGI (converted)): > 100 µM
- CC50 (UACC-257; [2]): > 100 µM
- TGI (UACC-257; read-out: Log TGI (converted)): > 100 µM
- GI50 (UACC-257; read-out: pGI50 (converted)): 18.2 µM
- GI50 (MDA-N): 87.1 µM
- CC50 (MDA-N; [2]): > 100 µM
- TGI (MDA-N; read-out: Log TGI (converted)): > 100 µM
- GI50 (ACHN): 2.63 µM
- CC50 (ACHN; [2]): > 100 µM
- TGI (ACHN; read-out: Log TGI (converted)): 25.7 µM
- GI50 (NCI-H460): 0.0933 µM
- CC50 (NCI-H460; [2]): > 100 µM
- TGI (NCI-H460; read-out: Log TGI (converted)): > 100 µM
- GI50 (SF-295): 30.9 µM
- CC50 (SF-295; [2]): > 100 µM
- TGI (SF-295; read-out: Log TGI (converted)): > 100 µM
- CC50 (HCT-15; [2]): > 100 µM
- TGI (HCT-15; read-out: Log TGI (converted)): > 100 µM
- GI50 (HCT-15; read-out: pGI50 (converted)): 40.7 µM
- GI50 (M14): 39.8 µM
- CC50 (M14; [2]): > 100 µM
- TGI (M14; read-out: Log TGI (converted)): > 100 µM
- GI50 [1]: 53.7 µM
- CC50 [1, 2]: > 100 µM
- TGI ([1]; read-out: Log TGI (converted)): > 100 µM
- GI50 (U-251): 16.2 µM
- CC50 (U-251; [2]): > 100 µM
- TGI (U-251; read-out: Log TGI (converted)): > 100 µM
